Published values gathered from unrelated publications.
Compare with care: the assays were run in different laboratories.
Target: Activin receptor type-1-like (ACVRL1, Homo sapiens, UniProt P37023)

`CC1CCCN1c1nccc(-c2cnn3ncccc23)n1` (stereo not shown) gave a remaining binding of 89% (binding; 1 µM).
`C[C@@H](c1ccc(-n2cnc3c(N)ncnc32)cc1)N1CCc2nn(C)c(Cc3ccccc3)c2C1=O` gave a remaining binding of 66% (binding, competition with immobilised ligand; 0.1 µM).
For `CN(C)CC#Cc1ccc(OCCCc2sc(N3CCc4cccc(C(=O)Nc5nc6ccccc6s5)c4C3)nc2C(=O)O)c(F)c1`, the remaining binding was 82% (binding, competition with immobilised ligand; 1 µM).
For `O=C(NCCCN1CCOCC1)c1ccc(Nc2ncc(Cl)c(-c3ccc(Cl)s3)n2)cc1`, the remaining binding was 100% (binding, competition with immobilised ligand; 1 µM).
The remaining binding of `c1cncc(-c2cccc(Nc3nccc(NC4CCCCC4)n3)c2)c1` is reported as 52% (binding, competition with immobilised ligand; 10 µM).
With `CCOCCn1cc(C(=O)Nc2ccc(-n3nc(-c4cccnc4)cc3C(F)(F)F)cn2)ccc1=O` the remaining binding was 100% (cell-free assay, competition with immobilised ligand; 1 µM).
`c1cnn2ncc(-c3ccnc(N4CCC45COC5)n3)c2c1` gave a remaining binding of 100% (binding; 1 µM).
For `CC(=O)N1CCC(c2ccc(C(=O)NC3=NCCN3)cc2C(F)(F)F)CC1`, the remaining binding was 100% (binding, competition with immobilised ligand; 1 µM).
For `N[C@H]1CCN(c2nccc(-c3cnn4ncccc34)n2)C1`, the remaining binding was 97% (binding; 1 µM).
`Cc1cnc(Nc2ccc(C(=O)N3CCC(N4CCCC4)CC3)cc2)nc1-c1cc2ccccc2s1` has a remaining binding of 100% (binding, competition with immobilised ligand; 1 µM).
`CN(CCCC(F)(F)F)c1nccc(-c2cnn3ncccc23)n1` gave a remaining binding of 68% (binding; 1 µM).
With `FC(F)(F)Oc1cccc(-c2cnc3ccc(-c4ccncc4)nn23)c1` the remaining binding was 85% (cell-free assay, competition with immobilised ligand; 5 µM).
For `NS(=O)(=O)c1cc(NC(=O)C2(c3ccccc3Cl)CC2)ccc1Oc1cccc(Cl)c1`, the remaining binding was 45% (binding, competition with immobilised ligand; 1 µM).
`COc1ccnn2ncc(-c3ccnc(N(C)C)n3)c12` has a remaining binding of 100% (binding; 1 µM).
`Cc1cc(C)c(-n2ccn3nc(-c4cccnc4)cc23)cc1NC(=O)c1cc(C#N)cc(S(F)(F)(F)(F)F)c1` has a remaining binding of 78.9% (binding, competition with immobilised ligand; 0.1 µM).
`CCN1CCN(Cc2ccc(C(=O)Nc3ccc(C)c(Oc4ccc5c(c4)CC(=O)N5)c3)cc2C(F)(F)F)CC1` has a remaining binding of 100% (binding, competition with immobilised ligand; 1 µM).
With `CN(c1nccc(-c2cnn3ncccc23)n1)C1CC1` the remaining binding was 76% (binding; 1 µM).
The remaining binding of `C=CC(=O)N1CCC(C(=O)NCC(=O)N2CCN(c3nc(-c4cnc(N)nc4C(F)F)nc(N4CCOCC4)n3)CC2)CC1` is reported as 92% (binding, competition with immobilised ligand; 1 µM).
`CCCCN(CCCC)C(=O)CN1C[C@@H](c2cc(OC)c3c(c2)OCO3)[C@H](C(=O)O)[C@H]1CC(C)(C)CCC` has a remaining binding of 99.4% (cell-free assay, competition with immobilised ligand; 1 µM).
For `CNC(=O)[C@@H]1CC[C@@H](n2c(-c3ccc4cnccc4c3)nc3ccc(C(=O)NCc4cccc(C(N)=O)c4)cc32)C1`, the remaining binding was 68% (binding, competition with immobilised ligand; 1 µM).
With `O=C(c1ccc(Nc2ncc(Cl)c(-c3cc4ccccc4s3)n2)cc1)N1CCC(N2CCCC2)CC1` the remaining binding was 100% (binding, competition with immobilised ligand; 1 µM).
`O=C(NCC1CCOCC1)c1n[nH]cc1NC(=O)c1c(F)cccc1F` gave a remaining binding of 94% (binding, competition with immobilised ligand; 1 µM).
